Source: ChEMBL document CHEMBL4699542, “Design and synthesis of novel methoxypyridine-derived gamma-secretase modulators” (Bioorg Med Chem, 2020)
Converted amounts (≈) assume the structure as drawn. Blank lines part the entries; values can stand above or below the molecule they belong to. The source made the active and inactive calls. The rule behind the calls is not given here.

Legend:
[1] = Cmax in CD-1 mouse at 5 mg/kg, po administered as single dose measured up to 24 hrs; assay type: ADME, organism-based; design: route oral, dose 5 mg/kg, time <=24; conditions: in vivo
How it was run: (§1)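 Male CD-1 mice, 6–8 weeks old, single dose by tail vein (1 mg/kg, 3% NMP/45% PEG300/12% ethanol/40% water) or oral gavage (5 mg/kg, 5% NMP/95% PEG300). Retro-orbital plasma sampled 0.083 (iv only) to 24 h, n=3/timepoint, and analysed by HPLC/MS/MS. Non-compartmental analysis. Half-life taken from the terminal phase using ≥3 non-zero points after Tmax.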

[2] = molecular target: Gamma-secretase; assay: Modulation of gamma secretase in human SH-SY5Y cells overexpressing wild type APP751 assessed as effect on amyloid beta40 level by meso scale discovery; assay type: cell-based
[3] = AUClast in CD-1 mouse at 1 mg/kg, iv administered as single dose measured up to 24 hrs; assay type: ADME, organism-based; design: route intravenous, dose 1 mg/kg, time <=24; conditions: in vivo; how it was run: as §1
[4] = Cmax in CD-1 mouse at 1 mg/kg, iv administered as single dose measured up to 24 hrs; assay type: ADME, organism-based; design: route intravenous, dose 1 mg/kg, time <=24; conditions: in vivo; how it was run: as §1
[5] = molecular target: Gamma-secretase; assay: Modulation of gamma secretase in human SH-SY5Y cells overexpressing wild type APP751 assessed as inhibition of amyloid beta (35 to 42 residues) formation incubated for overnight by ELISA; assay type: cell-based
How it was run: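 SHSY5Y-APP751 cells plated at 75K/well and incubated overnight at 37 °C, then treated 24 h over 10 concentrations ([…]–10 μM, 1:3.16 steps, in duplicate). Medium Aβ42 measured by sandwich ELISA (Aβ35–42 capture, AP-conjugated Aβ1–12 detection, CDP-Star luminescence) against an Aβ42 standard curve.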

[6] = molecular target: Gamma-secretase; assay: Modulation of gamma secretase in human SH-SY5Y cells overexpressing wild type APP751 assessed as effect on amyloid beta38 level by meso scale discovery; assay type: cell-based
[7] = Protein binding in plasma (unknown origin); assay type: ADME, cell-free
[8] = Kinetic aqueous solubility of the compound in pH 7.4 PBS buffer by UV/Visible absorbance analysis; assay type: physicochemical; conditions: read-out: Kinetic_solubility
How it was run: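 Kinetic solubility determined in PBS at pH 7.4 by UV/Vis absorbance, reported in μM.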

[9] = AUClast in CD-1 mouse at 5 mg/kg, po administered as single dose measured up to 24 hrs; assay type: ADME, organism-based; design: route oral, dose 5 mg/kg, time <=24; conditions: in vivo; how it was run: as §1
[10] = Metabolic stability in human liver microsomes assessed as parent compound remaining at 1 uM incubated for 30 mins; assay type: ADME, Microsome; conditions: microsomes, 0.5 h, 1 µM
How it was run: (§2)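 Test compound at 1 μM incubated 30 min with human, rat or mouse liver microsomes (1 mg/mL); parent remaining expressed as %.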

[11] = molecular target: Voltage-gated inwardly rectifying potassium channel KCNH2 (Homo sapiens, UniProt Q12809); assay: Inhibition of human ERG expressed in HEK293 cells by patch clamp assay; assay type: cell-based
[12] = Bioavailability in CD-1 mouse at 1 mg/kg, iv administered as single dose measured up to 24 hrs; assay type: ADME, organism-based; conditions: in vivo
How it was run: (§3)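 CD-1 mouse PK after single iv (1 mg/kg) and oral gavage (5 mg/kg) dosing, with plasma sampled to 24 h (n=3/timepoint) and measured by HPLC/MS/MS. F(%) = (AUC0-inf po × Dose iv)/(AUC0-inf iv × Dose po) × 100.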

[13] = molecular target: Cytochrome P450 2C9 (Homo sapiens, UniProt P11712); assay: Inhibition of recombinant CYP2C9 (unknown origin) by fluorescence-based assay; assay type: ADME
How it was run: (§4)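 Recombinant CYP isoforms (five tested) screened for inhibition in fluorescence-based assays; IC50 in μM.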

[14] = Half life in CD-1 mouse at 1 mg/kg, iv administered as single dose measured up to 24 hrs; assay type: ADME, organism-based; conditions: mouse, in vivo, 1 mg/kg, 24 h; how it was run: as §1
[15] = AUC infinity in CD-1 mouse at 1 mg/kg, iv administered as single dose measured up to 24 hrs; assay type: ADME, organism-based; design: route intravenous, dose 1 mg/kg, time <=24; conditions: in vivo; how it was run: as §1
[16] = molecular target: Cytochrome P450 2D6 (Homo sapiens, UniProt P10635); assay: Inhibition of recombinant CYP2D6 (unknown origin) by fluorescence-based assay; assay type: ADME; how it was run: as §4
[17] = Oral bioavailability in CD-1 mouse at 5 mg/kg administered as single dose measured up to 24 hrs; assay type: ADME, organism-based; conditions: in vivo; how it was run: as §3
[18] = Metabolic stability in mouse liver microsomes assessed as parent compound remaining at 1 uM incubated for 30 mins; assay type: ADME, Microsome; conditions: 0.5 h; how it was run: as §2
[19] = AUC infinity in CD-1 mouse at 5 mg/kg, po administered as single dose measured up to 24 hrs; assay type: ADME, organism-based; design: route oral, dose 5 mg/kg, time <=24; conditions: in vivo; how it was run: as §1
[20] = molecular target: T1, Cytochrome P450 1A2 (Homo sapiens, UniProt P05177); assay: Inhibition of recombinant CYP1A2 (unknown origin) by fluorescence-based assay; assay type: ADME; how it was run: as §4
T1 sequence (P05177 whole entry): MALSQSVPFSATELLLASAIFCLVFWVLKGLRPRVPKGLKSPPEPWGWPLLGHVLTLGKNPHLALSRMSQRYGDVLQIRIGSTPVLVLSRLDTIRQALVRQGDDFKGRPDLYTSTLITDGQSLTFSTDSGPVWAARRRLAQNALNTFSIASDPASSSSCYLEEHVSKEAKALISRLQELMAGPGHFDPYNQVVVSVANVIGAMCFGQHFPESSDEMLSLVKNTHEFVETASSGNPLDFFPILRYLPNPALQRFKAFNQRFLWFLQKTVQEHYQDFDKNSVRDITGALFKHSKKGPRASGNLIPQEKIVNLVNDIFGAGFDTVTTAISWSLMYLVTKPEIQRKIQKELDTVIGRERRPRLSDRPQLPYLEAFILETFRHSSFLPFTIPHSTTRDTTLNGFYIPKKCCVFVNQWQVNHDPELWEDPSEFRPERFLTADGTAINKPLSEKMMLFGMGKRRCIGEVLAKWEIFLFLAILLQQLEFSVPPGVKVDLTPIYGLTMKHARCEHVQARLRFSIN

[21] = Volume of distribution at steady state in CD-1 mouse at 1 mg/kg, iv administered as single dose measured up to 24 hrs; assay type: ADME, organism-based; conditions: in vivo
How it was run: (§5)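 Male CD-1 mice, 6–8 weeks old, single tail-vein dose in 3% NMP/45% PEG300/12% ethanol/40% sterile water. Retro-orbital plasma (K3EDTA) taken at 0.083, 0.25, 0.5, 1, 2, 4, 8 and 24 h, n=3/timepoint, analysed by HPLC/MS/MS. Non-compartmental analysis (Model 201, uniform weighting); Tmax read directly from the data.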

[22] = Tmax in CD-1 mouse at 5 mg/kg, po administered as single dose measured up to 24 hrs; assay type: ADME, organism-based; conditions: in vivo
How it was run: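 Male CD-1 mice, 6–8 weeks old, single oral gavage dose in 5% NMP/95% PEG300. Plasma (K3EDTA, retro-orbital, under isoflurane) taken at 0.25, 0.5, 1, 2, 4, 8 and 24 h, n=3/timepoint, analysed by HPLC/MS/MS. Non-compartmental extravascular analysis (Model 200); Tmax taken directly from the data.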

[23] = molecular target: Cytochrome P450 3A4 (Homo sapiens, UniProt P08684); assay: Inhibition of recombinant CYP3A4 (unknown origin) by fluorescence-based assay; assay type: ADME
[24] = Ratio of drug concentration in CD-1 mouse brain to plasma at 5 mg/kg, po measured after 1 hr; assay type: ADME, organism-based
How it was run: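 Male CD-1 mice dosed once iv (1 mg/kg) or by oral gavage (5 mg/kg). Brain and plasma collected 1 h post dose (n=3/timepoint). Drug levels by HPLC/MS/MS; brain/plasma ratio calculated from these levels.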

[25] = Tmax in CD-1 mouse at 1 mg/kg, iv administered as single dose measured up to 24 hrs; assay type: ADME, organism-based; conditions: in vivo; how it was run: as §5
[26] = Metabolic stability in rat liver microsomes assessed as parent compound remaining at 1 uM incubated for 30 mins; assay type: ADME, Microsome; conditions: 0.5 h; how it was run: as §2
[27] = molecular target: Gamma-secretase (Homo sapiens) (UniProt Q96BI3+Q9NZ42+Q8WW43+P49768+Q92542+P49810); assay: Modulation of gamma secretase in human SH-SY5Y cells overexpressing wild type APP751 assessed as effect on total amyloid beta level by meso scale discovery; assay type: cell-based
How it was run: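 SHSY5Y cells stably overexpressing wild-type human APP751 treated with the compound over a concentration range. Aβ38, Aβ40, Aβ42 and total Aβ in the medium measured by MSD triplex immunoassay (4G8 detection, 2 h at room temperature). Concentrations back-fitted from standard curves.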

[28] = molecular target: Cytochrome P450 2C19 (Homo sapiens, UniProt P33261); assay: Inhibition of recombinant CYP2C19 (unknown origin) by fluorescence-based assay; assay type: ADME; how it was run: as §4
[29] = tested on: Gamma-secretase; assay: Inhibition of gamma secretase in human H4 cells overexpressing APP751 transfected with Myc-tagged Notch at 1 to 10 uM incubated for 24 hrs in presence of NICD by Western blot analysis; conditions: h4, 24 h
[30] = Ratio of drug concentration in CD-1 mouse brain to plasma at 1 mg/kg, iv measured after 1 hr
[31] = molecular target: Gamma-secretase; assay: Modulation of gamma secretase in human SH-SY5Y cells overexpressing wild type APP751 assessed as effect on amyloid beta42 level by meso scale discovery; assay type: cell-based
[32] = tested on: Gamma-secretase; assay: Inhibition of gamma secretase in human H4 cells overexpressing APP751 transfected with Myc-tagged Notch assessed as accumulation of Notch substrate at 100 to 300 nM incubated for 24 hrs by Western blot analysis; assay type: cell-based; conditions: h4, 24 h, 0.3 µM, dose 100-300 nM
How it was run: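 H4 neuroglioma cells stably overexpressing human APP751 were transfected with Myc-tagged NΔE Notch, then treated 24 h with 1 or 10 μM modulator, 100 or 300 nM DAPT, or vehicle. Cells harvested 48 h post-transfection. Western blot with anti-Myc detected NΔE and NICD; β-actin served as loading control.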

Chain of Cytochrome P450 2C9 (P11712 whole entry, canonical isoform): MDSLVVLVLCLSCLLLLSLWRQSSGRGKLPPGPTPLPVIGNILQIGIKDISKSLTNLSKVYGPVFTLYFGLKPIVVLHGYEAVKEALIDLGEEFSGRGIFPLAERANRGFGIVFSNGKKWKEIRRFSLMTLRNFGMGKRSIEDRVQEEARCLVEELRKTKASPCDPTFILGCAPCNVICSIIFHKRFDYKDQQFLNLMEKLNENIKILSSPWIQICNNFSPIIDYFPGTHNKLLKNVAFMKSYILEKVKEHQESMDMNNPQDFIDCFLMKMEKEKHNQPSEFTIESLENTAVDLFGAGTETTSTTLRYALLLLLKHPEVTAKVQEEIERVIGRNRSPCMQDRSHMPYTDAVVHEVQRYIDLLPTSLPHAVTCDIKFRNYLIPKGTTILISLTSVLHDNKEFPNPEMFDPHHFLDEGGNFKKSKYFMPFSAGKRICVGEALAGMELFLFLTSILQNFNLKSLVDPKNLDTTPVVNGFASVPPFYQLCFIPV
Chain of Voltage-gated inwardly rectifying potassium channel KCNH2 (Q12809 whole entry): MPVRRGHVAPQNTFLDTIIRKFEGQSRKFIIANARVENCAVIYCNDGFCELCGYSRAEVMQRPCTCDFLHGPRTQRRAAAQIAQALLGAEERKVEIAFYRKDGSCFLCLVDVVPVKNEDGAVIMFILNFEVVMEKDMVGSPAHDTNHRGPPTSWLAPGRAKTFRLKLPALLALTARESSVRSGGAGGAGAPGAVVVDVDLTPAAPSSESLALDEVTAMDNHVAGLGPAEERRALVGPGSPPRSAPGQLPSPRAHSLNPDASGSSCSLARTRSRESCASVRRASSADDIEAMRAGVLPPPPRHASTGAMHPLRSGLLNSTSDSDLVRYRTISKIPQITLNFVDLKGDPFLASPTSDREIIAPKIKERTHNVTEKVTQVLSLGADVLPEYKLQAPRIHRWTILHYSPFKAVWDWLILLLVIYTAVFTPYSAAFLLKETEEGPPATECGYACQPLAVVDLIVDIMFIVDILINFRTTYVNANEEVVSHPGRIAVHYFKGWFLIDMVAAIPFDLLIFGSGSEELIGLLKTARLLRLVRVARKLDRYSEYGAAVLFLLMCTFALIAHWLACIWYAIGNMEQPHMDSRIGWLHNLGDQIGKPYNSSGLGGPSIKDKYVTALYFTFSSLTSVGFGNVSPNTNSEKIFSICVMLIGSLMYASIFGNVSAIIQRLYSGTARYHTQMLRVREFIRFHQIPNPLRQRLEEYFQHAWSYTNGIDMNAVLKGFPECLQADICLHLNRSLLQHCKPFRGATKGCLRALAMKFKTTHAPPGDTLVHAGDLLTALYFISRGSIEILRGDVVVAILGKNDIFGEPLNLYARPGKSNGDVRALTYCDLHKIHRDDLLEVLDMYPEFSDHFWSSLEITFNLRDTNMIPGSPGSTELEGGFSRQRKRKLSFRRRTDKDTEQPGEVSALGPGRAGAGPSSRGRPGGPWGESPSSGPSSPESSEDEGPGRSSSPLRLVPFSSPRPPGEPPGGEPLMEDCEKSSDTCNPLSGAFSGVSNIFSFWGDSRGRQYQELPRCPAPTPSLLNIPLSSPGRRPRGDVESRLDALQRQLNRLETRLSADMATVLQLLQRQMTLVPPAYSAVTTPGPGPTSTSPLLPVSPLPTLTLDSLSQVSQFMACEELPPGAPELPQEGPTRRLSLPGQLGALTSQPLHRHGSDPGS
Chain of Cytochrome P450 2D6 (P10635 whole entry): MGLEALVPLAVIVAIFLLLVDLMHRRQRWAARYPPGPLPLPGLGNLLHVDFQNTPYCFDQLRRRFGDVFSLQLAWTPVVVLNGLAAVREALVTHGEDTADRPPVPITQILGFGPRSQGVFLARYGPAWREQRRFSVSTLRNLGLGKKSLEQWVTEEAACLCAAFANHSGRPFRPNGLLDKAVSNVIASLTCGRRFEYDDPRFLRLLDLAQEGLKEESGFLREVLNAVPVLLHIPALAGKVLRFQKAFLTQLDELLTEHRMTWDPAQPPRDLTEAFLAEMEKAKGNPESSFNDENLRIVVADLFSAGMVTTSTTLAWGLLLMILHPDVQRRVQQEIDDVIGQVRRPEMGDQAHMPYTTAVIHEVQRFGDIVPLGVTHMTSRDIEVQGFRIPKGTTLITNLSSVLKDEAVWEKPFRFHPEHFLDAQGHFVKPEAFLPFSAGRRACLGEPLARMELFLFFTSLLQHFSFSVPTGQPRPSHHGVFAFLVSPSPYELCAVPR
Chain of Cytochrome P450 2C19 (P33261 whole entry): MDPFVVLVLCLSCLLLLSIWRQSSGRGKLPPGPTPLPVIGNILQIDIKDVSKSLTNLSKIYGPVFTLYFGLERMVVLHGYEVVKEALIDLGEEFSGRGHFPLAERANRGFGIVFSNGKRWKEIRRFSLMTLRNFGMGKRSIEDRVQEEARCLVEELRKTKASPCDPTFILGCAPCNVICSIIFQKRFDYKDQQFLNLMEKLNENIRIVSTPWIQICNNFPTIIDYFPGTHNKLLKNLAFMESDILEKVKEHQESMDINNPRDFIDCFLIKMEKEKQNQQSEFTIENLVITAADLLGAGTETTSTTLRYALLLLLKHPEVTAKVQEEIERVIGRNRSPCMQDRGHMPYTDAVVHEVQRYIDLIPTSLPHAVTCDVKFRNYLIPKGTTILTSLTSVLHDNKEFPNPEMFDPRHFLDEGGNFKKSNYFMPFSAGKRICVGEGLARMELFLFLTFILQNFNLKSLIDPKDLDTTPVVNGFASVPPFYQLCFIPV
Chain of Cytochrome P450 3A4 (P08684 whole entry): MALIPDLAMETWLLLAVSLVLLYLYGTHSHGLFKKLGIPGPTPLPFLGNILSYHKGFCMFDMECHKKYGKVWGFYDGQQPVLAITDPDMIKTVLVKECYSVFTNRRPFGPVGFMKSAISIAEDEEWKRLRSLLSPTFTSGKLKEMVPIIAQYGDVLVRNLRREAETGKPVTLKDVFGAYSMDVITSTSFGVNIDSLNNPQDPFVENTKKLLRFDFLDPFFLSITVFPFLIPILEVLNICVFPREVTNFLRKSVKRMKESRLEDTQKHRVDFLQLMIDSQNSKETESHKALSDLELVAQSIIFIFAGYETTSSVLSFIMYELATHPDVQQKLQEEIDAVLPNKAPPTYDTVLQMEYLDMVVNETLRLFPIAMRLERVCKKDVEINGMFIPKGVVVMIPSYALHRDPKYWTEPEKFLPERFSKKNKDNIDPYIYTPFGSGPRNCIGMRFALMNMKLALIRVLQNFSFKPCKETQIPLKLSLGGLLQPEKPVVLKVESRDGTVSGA

Compound: CCn1nc2c(c1Nc1nc(-c3ccc(-n4cnc(C)c4)c(OC)n3)cs1)CCCC2
Cmax [1]: 705 ng/mL
IC50 [2]: 0.104 µM
AUClast [3]: 443 ng·h/mL
Cmax [4]: 824 ng/mL
IC50 [5]: 0.06 µM
EC50 [6]: 0.305 µM
PPB [7]: 99.6%
solubility kinetic [8]: 4.5 µM (≈ 1.96 µg/mL)
AUClast [9]: 1089 ng·h/mL
Stabilty [10]: 36%
IC50 [11]: 8.6 µM
F [12]: 100%
IC50 [13]: 9 µM
t1/2 [14]: 30 min
AUC [15]: 463 ng·h/mL
IC50 [16]: > 100 µM
F [17]: 53.7%
Stabilty [18]: 64%
AUC [19]: 1243 ng·h/mL
IC50 [20]: > 100 µM
Vdss [21]: 1.413 L/kg
Tmax [22]: 15 min
IC50 [23]: 3.7 µM
BPR [24]: 0.4
Tmax [25]: 4.98 min
Stabilty [26]: 71%
Activity [27]: inactive
IC50 [28]: 5.9 µM
inhibition (INH) [29]: Not Active
BPR [30]: 0.4
IC50 [31]: 0.058 µM

inhibition (INH) [32]: Active
Compound: C[C@H](NC(=O)Cc1cc(F)cc(F)c1)C(=O)N[C@H](C(=O)OC(C)(C)C)c1ccccc1
